Compound activity (PubChem)
A selection: hits, their analogues and other compounds. The true share with any hit is near 2.5%.
SMARCA2 act: SMARCA2 (BRM) function activators, primary screen, cell-based, luminescence, high throughput | activation, % at 9.1 µM | actives 1% (n = 370,000) | MG213 cells, MMTV-luciferase reporter, dexamethasone, overnight | AID 652017, 2013; in the data active means activation above about 7.8%;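 further: 0% = vehicle wells and 100% = reference activator wells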
Vif inh: HIV Vif self-association inhibitors, primary screen, imaging, HEK293T, single point. HEK293T cells, Vif self-association by quenched fluorescence, 24 h. inhibition, % at 7.49 µM. actives 0.35% (n = 340,000). AID 602346, 2012; in the data active means inhibition above about 50%, passing the limit was not always enough
TAG inh: inhibitors of triacylglycerol accumulation, primary screen, cell-based, uHTS, fluorescence, H9c2. inhibition, % at 12.5 µM. actives 0.66% (n = 230,000). AID 651582, 2012. H9c2 cells, Nile Red lipid (TAG) fluorescence; cells loaded with 200 µM oleic acid;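 active means pattern-corrected inhibition of lipid staining of at least 50% with the nuclear-stain viability signal not falling by more than 50%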;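 further: 0% = DMSO wells and 100% = triacsin C control wells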
SR-BI DiI inh: inhibitors of SR-BI mediated HDL lipid uptake, primary screen, ldlA[mSR-BI] cells, fluorescence, single point; Scavenger receptor class B member 1 (Mus musculus), Q61009; ldlA[mSR-BI] CHO cells, DiI-HDL uptake fluorescence, 3 h; inhibition, % at 12.5 µM; actives 0.96% (n = 320,000); AID 488896, 2010;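 active means mean replicate inhibition of at least 70% and a set share of replicates each scoring 70 or more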;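 further: 0% = median of neutral control wells and 100% = median of positive control wells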
Target sequence (Q61009 whole entry, looked up): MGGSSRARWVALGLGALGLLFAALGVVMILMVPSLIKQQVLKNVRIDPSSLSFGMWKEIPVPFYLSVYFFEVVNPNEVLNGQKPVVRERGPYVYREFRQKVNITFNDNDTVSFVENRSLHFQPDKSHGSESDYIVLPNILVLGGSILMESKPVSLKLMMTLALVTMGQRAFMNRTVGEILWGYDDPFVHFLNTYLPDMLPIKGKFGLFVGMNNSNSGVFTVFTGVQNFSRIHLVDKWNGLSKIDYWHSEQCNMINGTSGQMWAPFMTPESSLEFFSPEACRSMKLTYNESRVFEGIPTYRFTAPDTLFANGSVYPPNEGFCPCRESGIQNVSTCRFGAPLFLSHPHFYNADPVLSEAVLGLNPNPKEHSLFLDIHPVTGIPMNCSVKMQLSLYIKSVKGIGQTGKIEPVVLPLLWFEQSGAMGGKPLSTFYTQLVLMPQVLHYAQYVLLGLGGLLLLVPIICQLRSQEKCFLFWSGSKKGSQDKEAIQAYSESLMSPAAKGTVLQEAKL
SR-BI uptake up: activators of SR-BI mediated DiI-HDL uptake, primary screen, ldlA[mSR-BI] CHO cells, DiI fluorescence | activation, % at 12.5 µM | actives 0.096% (n = 320,000) | 3 h; 100 = double the neutral-control signal;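 active means mean replicate activation of at least 60% and every replicate at or above 60%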;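 further: 0% = median plate neutral-control signal and 100% = twice that signal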
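Assay system: CHO ldlA[mSR-BI] cells, LDL receptor-null, SR-BI overexpressing; medium: Ham's F12 with 0.5% BSA, HEPES 25 mM, pH 7.4; also added: DiI-HDL 10 µg/mL; timing: 3 h uptake period with compound, 37 °C; signal: DiI fluorescence, bottom read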
* = called active by the depositor; . = not tested or not shown.

SMILES	SMARCA2 act	Vif inh	TAG inh	SR-BI DiI inh	SR-BI uptake up
CC1(C)c2[nH]c3ccccc3c2C[C@@H]2C(=O)N(c3cc(F)ccc3F)C(=O)N21	-2	3	-4	77*	-77
CCOC(=O)c1cccc(-c2cc(C(=O)OC)c3n(c2=O)CCC3)c1	1	.	.	.	.
O=C(C#Cc1ccccc1)c1ccccc1	-3	42	64*	.	.
COc1ccc(OC)c(S(=O)(=O)N2CCCC(C(=O)NCc3ccccn3)C2)c1 (stereo unspecified)	-4	4	.	.	.
NCCCCCC(=O)Nc1ccncc1	-1	60*	6	6	-6
COCCOC(=O)c1[nH]c2c(c1C)C(=O)CC(c1cccs1)C2 (stereo unspecified)	-2	-7	44	.	.
COc1cccc(/C=N/N2CCN(C3c4ccccc4-c4ccccc43)CC2)c1O	-1	-12	44	72*	-72
O=c1ccn2c(n1)OC1CC2OC1COC(c1ccccc1)(c1ccccc1)c1ccccc1 (stereo unspecified)	3	.	.	.	.
O=C(O)CCCCn1c(SCc2ccccc2Cl)nc2ccsc2c1=O	-2	59*	2	-14	14
COc1ccc(C2CC(=O)C(c3ccc4ccccc4c3)=CN2Cc2ccccc2)cc1 (stereo unspecified)	-2	.	.	.	.
O=C(Cc1ccc(NC(=O)C2CCCN(C(=O)C3CCCC3)C2)cc1)Nc1cccc(C(=O)N2CCCCC2)c1 (stereo unspecified)	5	-9	-2	73*	-73
C[C@@H]1C=CCCO[C@]12C(=O)N(Cc1ccc(F)cc1)c1cccc(Br)c12	-4	.	.	.	.
COc1cc2nc(Nc3ccc(C)c(C)c3)nc(N)c2cc1OC	6	1	.	-14	14
COCCNC(=S)N(C)[C@H]1C[C@H]2c3[nH]c4cccc(-c5ccccc5)c4c3CCN2C(=O)[C@H]1[C@H](C)O	-3	.	.	.	.
COc1ccc(/C=C/C(=O)NCC(=O)N/N=C/c2cc(Br)ccc2OC)cc1	-5	2	.	78*	-78
COc1ccc(-c2csc(Nc3ncccc3C)n2)cc1	1	7	-10	17	-17
O=C(CCCn1c(=S)[nH]c2cc3c(cc2c1=O)OCO3)N1CCN(c2ccccc2)CC1	2	1	-5	14	-14
O=C(NCc1ccco1)c1cc(-c2cccc(Cl)c2)on1	-1	-7	.	7	-7
O=C(Nc1ccccc1N1CCOCC1)c1cc2c(s1)CCCCC2	1	8	-3	57	-57
CCOC(=O)Nc1oc2ccccc2c(=O)c1CN1CCOCC1	0	54*	.	8	-8
CCCCCC(=O)N1C[C@H](n2cc(-c3ccc(F)cc3)nn2)[C@@H](O)C[C@@H]1c1ccc(C)cc1	-4	-2	-6	.	.
CCCCCc1cc(=O)oc2c(C(CCN3CCCCC3)c3ccc4c(c3)OCO4)c(OC)cc(OC)c12 (stereo unspecified)	1	5	106*	3	-3
O=C(COc1ccc([N+](=O)[O-])cc1)NCC(c1cccs1)N1CCOCC1 (stereo unspecified)	-2	-6	1	-4	4
CCOC(=O)N1CCC(N2C(=O)c3ccc(C(=O)Nc4ccc(F)cc4F)cc3C2=O)CC1	-1	-7	18	78*	-78
COC(=O)[C@]12C[C@H](CC(=O)NCCCN3CCCC3=O)C(=O)N(CCC3=CCCCC3)C1=C[C@H](COCc1ccccc1)O[C@@H]2C	1	.	.	.	.
SMILES	SMARCA2 act	Vif inh	TAG inh	SR-BI DiI inh	SR-BI uptake up
COC(=O)C1=C(C(=O)OC)SC(=C2C(=S)C(C)(C)N(C(=O)C3CC3)c3ccccc32)S1	0	1	.	97*	-97
COc1ccc(/C=C2\Sc3ccc(C(=O)NCc4cccnc4)cc3N(C)C2=O)cc1OC	2	4	16	74*	-74
COc1ccc(-c2nc(-c3ccc(NC(=O)c4ccc(Br)o4)cc3)no2)cc1OC	1	-6	31	79*	-79
COCCCN1C(=O)N(c2ccc(F)cc2)C(=O)C1CC(=O)Nc1ccc(OC)cc1 (stereo unspecified)	-3	10	.	76*	-76
Cc1cc(-c2cc(-c3ccc(Cl)cc3)on2)nc(NC2CCCC2)n1	1	-2	.	10	-10
C=CCN1C(=O)[C@@H](CC(=O)NCc2ccc(OC)c(OC)c2)[C@]2(C(=O)OC)CCCCC=C12	-4	.	.	.	.
CCC(C)[C@H](NC(=O)C1CC(=O)N(c2ccc(OC)cc2)C1)C(=O)NC1CCCC1 (stereo partly specified)	8.0*	-3	.	1	-1
O=C(Nc1ccc([N+](=O)[O-])cc1)Nc1ccc(OC(F)F)c(Cl)c1	-6	1	.	33	-33
O=C(N/N=C/c1ccc([N+](=O)[O-])o1)c1cc(-c2cccc(Br)c2)nc2ccccc12	-5	-1	10	105*	-105
O=C(NN=C(Cc1ccccc1)Cc1ccccc1)c1ccccc1O	0	6	.	-298	299*
C=CCNC(=S)N/N=C/c1ccc(-c2cc(Cl)ccc2Cl)o1	-2	-23	.	16	-16
CCn1c(SCC(=O)Nc2ccc(C(=O)OC)cc2)nnc1-c1cccc(Cl)c1	-5	.	.	.	.
CCCCNC(=O)C[C@H]1C(=O)N(CCCOC)C2=CCCCC[C@]21C(=O)OC	-1	.	.	.	.
CCOC(=O)[C@]12CCCC=C1N(Cc1ccc(OC)cc1)C(=O)[C@@H]2CC(=O)NCCCOC	-3	.	.	.	.
Cc1ccc(S(=O)(=O)N(C)c2ccc(OCC(=O)Nc3cccc(-n4cnnn4)c3C)cc2)cc1	1	2	-1	84*	-84
Nc1ccc(-c2cnc3ccccc3n2)cc1	5	21	-9	.	.
Cc1cc(F)ccc1NC(=O)CCc1c(C)nn(-c2ccc(N3CCCCC3)nn2)c1C	-6	-1	.	82*	-82
CCOC(=O)c1c(NC(=O)c2ccn(CC)n2)sc2c1CCCC2	0	-3	.	72*	-72
Oc1ccc(C2Nc3cccc4cccc(c34)N2)c(O)c1	-1	-1	.	91*	-91
Cc1ccc(CN2CCC=CS2(=O)=O)cc1	-1	.	.	.	.
Cc1ccc(OCCNC(=O)c2cc(C(=O)NCCOc3ccc(C)cc3)cc([N+](=O)[O-])c2)cc1	-1	-9	.	71*	-71
COc1ccc(C2CC(=O)C(c3ccc(F)cc3)=CN2Cc2ccccc2)cc1 (stereo unspecified)	-2	.	.	.	.
Fc1ccc(NCc2n[nH]c(=S)n2Cc2ccccc2)cc1	-2	62*	17	6	-6
COC(=O)c1cc(OC)c(OC)cc1NC(=O)Nc1ccccc1OC	0	5	.	28	-28
CCN(Cc1ccccc1)C(=O)C1CCCN(c2ncccn2)C1 (stereo unspecified)	-2	.	.	.	.
Cc1cccc2sc(NNC(=O)c3ccc(S(=O)(=O)N4CCCC(C)C4)cc3)nc12 (stereo unspecified)	-3	-21	3	128*	-128
COc1ccccc1C=NNC(=O)NN=Cc1ccccc1OC	-1	-7	17	39	-39
